Results reported in ChEMBL document CHEMBL4334451, “Natural Alkaloid Berberine Activity against Pseudomonas aeruginosa MexXY-Mediated Aminoglycoside Resistance: In Silico and in Vitro Studies” (J Nat Prod, 2019).
The source made the active and inactive calls. The rule behind the calls is not given here.

Key:
Format in all cases: protein-complex assay
[1] = molecular target: T1, MexXY/OprM (Pseudomonas aeruginosa (strain ATCC 15692 / DSM 22644 / CIP 104116 / JCM14847 / LMG 12228 / 1C / PRS 101 / PAO1)) (UniProt Q51487+Q9ZNG9+Q9ZNG8); test: Inhibition of MexXY/OPRM in Pseudomonas aeruginosa C25 assessed as reduction in bacterial resistance to tobramycin by measuring tobramycin MIC at 80 ug/ml incubated for 24 to 48 hrs by broth microdilution method (reference value: 16 ug/ml)
[2] = molecular target: T1, MexXY/OprM (Pseudomonas aeruginosa (strain ATCC 15692 / DSM 22644 / CIP 104116 / JCM14847 / LMG 12228 / 1C / PRS 101 / PAO1)); test: Inhibition of MexXY/OPRM in Pseudomonas aeruginosa C60 assessed as reduction in bacterial resistance to tobramycin by measuring fold reduction in tobramycin MIC at 80 ug/ml incubated for 24 to 48 hrs by broth microdilution method
[3] = molecular target: T1, MexXY/OprM (Pseudomonas aeruginosa (strain ATCC 15692 / DSM 22644 / CIP 104116 / JCM14847 / LMG 12228 / 1C / PRS 101 / PAO1)); test: Inhibition of MexXY/OPRM in Pseudomonas aeruginosa C76 assessed as bacterial growth up to 320 ug/ml incubated for 24 to 48 hrs by broth microdilution method
Method in brief: (§1)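 Broth microdilution following CLSI guidelines, with P. aeruginosa ATCC 27853 as reference strain. Berberine was tested at 2-fold concentrations from 10 to 320 µg/ml, dissolved in 50% DMSO/50% methanol, with the top concentration set to keep final DMSO close to 1%. Plates were incubated at 37°C and read for visible growth at 24 and 48 h.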

[4] = molecular target: T1, MexXY/OprM (Pseudomonas aeruginosa (strain ATCC 15692 / DSM 22644 / CIP 104116 / JCM14847 / LMG 12228 / 1C / PRS 101 / PAO1)); test: Inhibition of MexXY/OPRM in Pseudomonas aeruginosa C67 assessed as bacterial growth up to 320 ug/ml incubated for 24 to 48 hrs by broth microdilution method; method in brief: as §1
[5] = molecular target: T1, MexXY/OprM (Pseudomonas aeruginosa (strain ATCC 15692 / DSM 22644 / CIP 104116 / JCM14847 / LMG 12228 / 1C / PRS 101 / PAO1)); test: Inhibition of MexXY/OPRM in Pseudomonas aeruginosa C51 assessed as bacterial growth up to 320 ug/ml incubated for 24 to 48 hrs by broth microdilution method; method in brief: as §1
[6] = molecular target: T1, MexXY/OprM (Pseudomonas aeruginosa (strain ATCC 15692 / DSM 22644 / CIP 104116 / JCM14847 / LMG 12228 / 1C / PRS 101 / PAO1)); test: Inhibition of MexXY/OPRM in Pseudomonas aeruginosa C54 assessed as reduction in bacterial resistance to tobramycin by measuring tobramycin MIC at 80 ug/ml incubated for 24 to 48 hrs by broth microdilution method (reference value: 32 ug/ml)
[7] = molecular target: T1, MexXY/OprM (Pseudomonas aeruginosa (strain ATCC 15692 / DSM 22644 / CIP 104116 / JCM14847 / LMG 12228 / 1C / PRS 101 / PAO1)); test: Inhibition of MexXY/OPRM in Pseudomonas aeruginosa C86 assessed as reduction in bacterial resistance to tobramycin by measuring fold reduction in tobramycin MIC at 80 ug/ml incubated for 24 to 48 hrs by broth microdilution method
Method in brief: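 Tobramycin MIC by CLSI broth microdilution at 37°C, read at 24 and 48 h, with and without a fixed berberine concentration selected from checkerboard assays. Berberine stock was in 50% DMSO/50% methanol, final DMSO about 1%. A 2-fold decrease in tobramycin MIC was scored as synergy.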

[8] = molecular target: T1, MexXY/OprM (Pseudomonas aeruginosa (strain ATCC 15692 / DSM 22644 / CIP 104116 / JCM14847 / LMG 12228 / 1C / PRS 101 / PAO1)); test: Inhibition of MexXY/OPRM in Pseudomonas aeruginosa C84 assessed as reduction in bacterial resistance to tobramycin by measuring tobramycin MIC at 80 ug/ml incubated for 24 to 48 hrs by broth microdilution method (reference value: 0.5 ug/ml)
Method in brief: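 Broth microdilution per CLSI, with P. aeruginosa ATCC 27853 as reference strain, in 2-fold dilution series. Plates were incubated at 37°C and read for visible growth at 24 and 48 h. Berberine stock was in 50% DMSO/50% methanol, with final DMSO kept near 1%. Berberine was tested at 10–320 µg/ml, alone or at a fixed level with serial tobramycin.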

In the case of COc1ccc2cc3[n+](cc2c1OC)CCc1cc2c(cc1-3)OCO2 [BERBERINE], the MIC [1] is reported as 1 µg/mL, the fold change (FC) [2] is reported as greater than 2 and the inhibition [3] is reported as “inactive”. For the same compound, the inhibition [4] was “inactive”, the inhibition [5] was “inactive” and the MIC [6] was 16 µg/mL. It also gave a fold change (FC) [7] greater than 2 and an MIC [8] of 0.125 µg/mL.
